Measurements: ChEMBL document CHEMBL3286113, “New potent antibacterial oxazolidinone (MRX-I) with an improved class safety profile” (J Med Chem, 2014)
Converted amounts (≈) assume the structure as drawn.

Key:
Rattus norvegicus [1] = assay: Toxicity in female rat assessed as effect on neutrophil count at 100 mg/kg/day, po bid administered for 4 weeks (reference value: 22.4%); type: organism-based; set-up: route oral; settings: in vivo, 672 h
Streptococcus anginosus = assay: Antibacterial activity against Streptococcus anginosus; type: functional
Staphylococcus aureus [2] = assay: Antibacterial activity against methicillin-sensitive Staphylococcus aureus isolate 15 in po dosed mouse systemic infection model; type: functional; settings: isolate 15, po
Streptococcus agalactiae = assay: Antibacterial activity against Streptococcus agalactiae; type: functional
Staphylococcus aureus [3] = assay: Antibacterial activity against methicillin-resistant Staphylococcus aureus by broth microdilution method; type: functional
How it was run: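 MIC determined against methicillin-resistant S. aureus strain SAU1009.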

Streptococcus sanguinis = assay: Antibacterial activity against Streptococcus sanguinis; type: functional
Staphylococcus aureus [4] = assay: Antibacterial activity against Staphylococcus aureus by agar dilution method; type: functional
How it was run: (§1)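 MIC determined by agar dilution across S. aureus/MRSA isolates; MIC90 is the concentration inhibiting 90% of strains tested.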

Staphylococcus aureus [5] = assay: Antibacterial activity against linezolid-resistant Staphylococcus aureus isolate 4184; type: functional
Staphylococcus aureus [6] = assay: Antibacterial activity against methicillin-resistant Staphylococcus aureus isolate 0612 in po dosed mouse systemic infection model; type: functional; settings: isolate 0612, po
Enterococcus faecalis [7] = assay: Bacteriostatic activity against vancomycin-sensitive Enterococcus faecalis; type: functional
[8] = system: Staphylococcus epidermidis; assay: Antibacterial activity against methicillin-resistant Staphylococcus epidermidis; type: functional
Staphylococcus aureus [9] = assay: Antibacterial activity against methicillin-sensitive Staphylococcus aureus ATCC 29213 in po dosed mouse systemic infection model; type: functional; settings: ATCC 29213, po
Streptococcus pyogenes [10] = assay: Antibacterial activity against Streptococcus pyogenes isolate 556; type: functional
Rattus norvegicus [11] = assay: Toxicity in female rat assessed as effect on mean corpuscular hemoglobin level at 100 mg/kg/day, po bid administered for 4 weeks (reference value: 19.5 pg); type: organism-based; set-up: route oral; settings: in vivo, 672 h
Staphylococcus [12] = assay: Antibacterial activity against coagulase-negative Staphylococcus; type: functional
Enterococcus faecalis [13] = assay: Antibacterial activity against vancomycin-sensitive/high-level gentamycin-resistant Enterococcus faecalis isolate HH22 in po dosed mouse systemic infection model; type: functional; settings: EnGen0297, po
Rattus norvegicus [14] = assay: Toxicity in female rat assessed as effect on hematocrit level at 100 mg/kg/day, po bid administered for 4 weeks (reference value: 39.08%); type: organism-based; set-up: route oral; settings: in vivo, 672 h
[15] = target: T1, Amine oxidase [flavin-containing] A (Homo sapiens, UniProt P21397); assay: Inhibition of MAO-A (unknown origin) using tyramine as substrate after 30 to 60 mins by fluorescence plate reader analysis
T1 sequence (P21397 whole entry): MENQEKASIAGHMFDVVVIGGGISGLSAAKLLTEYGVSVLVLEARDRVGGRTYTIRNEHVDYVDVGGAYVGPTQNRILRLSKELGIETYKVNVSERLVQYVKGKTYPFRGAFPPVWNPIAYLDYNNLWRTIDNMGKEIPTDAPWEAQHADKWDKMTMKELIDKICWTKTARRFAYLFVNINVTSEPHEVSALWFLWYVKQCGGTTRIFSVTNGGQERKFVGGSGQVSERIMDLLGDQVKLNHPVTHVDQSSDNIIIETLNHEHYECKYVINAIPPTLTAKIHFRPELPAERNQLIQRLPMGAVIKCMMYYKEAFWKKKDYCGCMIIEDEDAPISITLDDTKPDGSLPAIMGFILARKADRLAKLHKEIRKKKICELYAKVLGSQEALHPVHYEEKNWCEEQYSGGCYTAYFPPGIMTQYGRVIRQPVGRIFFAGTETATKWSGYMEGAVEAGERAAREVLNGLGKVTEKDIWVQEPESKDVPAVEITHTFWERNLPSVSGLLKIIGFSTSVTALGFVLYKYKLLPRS

Enterococcus faecium [16] = assay: Bacteriostatic activity against vancomycin-resistant Enterococcus faecium; type: functional
Rattus norvegicus [17] = assay: Toxicity in female rat assessed as effect on RBC count at 100 mg/kg/day, po bid administered for 4 weeks (reference value: 7.28 x 10^12/L); type: organism-based; set-up: route oral; settings: in vivo, 672 h
Rattus norvegicus [18] = assay: Toxicity in female rat assessed as effect on hemoglobin level at 100 mg/kg/day, po bid administered for 4 weeks (reference value: 141.8 g/L); type: organism-based; set-up: route oral; settings: in vivo, 672 h
[19] = system: Streptococcus dysgalactiae subsp. equisimilis; assay: Antibacterial activity against Streptococcus equisimilis; type: functional
Rattus norvegicus [20] = assay: Toxicity in female rat assessed as effect on WBC count at 100 mg/kg/day, po bid administered for 4 weeks (reference value: 3.66 x 10^9/L); type: organism-based; set-up: route oral; settings: in vivo, 672 h
Rattus norvegicus [21] = assay: Toxicity in female rat assessed as effect on platelet count at 100 mg/kg/day, po bid administered for 4 weeks (reference value: 654.6 x 10^9/L); type: organism-based; set-up: route oral; settings: in vivo, 672 h
Rattus norvegicus [22] = assay: Toxicity in female rat assessed as effect on reticulocyte count at 100 mg/kg/day, po bid administered for 4 weeks (reference value: 1.48%); type: organism-based; set-up: route oral; settings: in vivo, 672 h
Rattus norvegicus [23] = assay: Toxicity in female rat assessed as effect on mean corpuscular volume at 100 mg/kg/day, po bid administered for 4 weeks (reference value: 53.72 fL); type: organism-based; set-up: route oral; settings: in vivo, 672 h
Staphylococcus aureus [24] = assay: Antibacterial activity against methicillin-resistant Staphylococcus aureus isolate 0605 in po dosed mouse systemic infection model; type: functional; settings: isolate 0605, po
Staphylococcus aureus [25] = assay: Antibacterial activity against Staphylococcus aureus in po dosed mouse septicemia model; type: functional
Enterococcus = assay: Bacteriostatic activity against vancomycin-sensitive Enterococcus; type: functional
[26] = system: Streptococcus constellatus; assay: Antibacterial activity against Streptococcus constellatus; type: functional
Rattus norvegicus [27] = assay: Toxicity in female rat assessed as effect on lymphocyte count at 100 mg/kg/day, po bid administered for 4 weeks (reference value: 74.8%); type: organism-based; set-up: route oral; settings: in vivo, 672 h
[28] = system: Staphylococcus saprophyticus; assay: Antibacterial activity against Staphylococcus saprophyticus; type: functional
Streptococcus pneumoniae [29] = assay: Bactericidal activity against penicillin-resistant Streptococcus pneumoniae; type: functional
Staphylococcus aureus [30] = assay: Antibacterial activity against methicillin-sensitive Staphylococcus aureus; type: functional
Streptococcus pneumoniae [31] = assay: Antibacterial activity against penicillin intermediate-sensitive Streptococcus pneumoniae ATCC 49619 clinical isolate in po dosed mouse systemic infection model; type: functional; settings: ATCC 49619, po
Streptococcus pyogenes [32] = assay: Antibacterial activity against Streptococcus pyogenes isolate 556 in po dosed mouse systemic infection model; type: functional; settings: isolate 556, po
Streptococcus pneumoniae [33] = assay: Bactericidal activity against penicillin-sensitive Streptococcus pneumoniae; type: functional
Streptococcus mitis = assay: Antibacterial activity against Streptococcus mitis; type: functional
[34] = system: Staphylococcus haemolyticus; assay: Antibacterial activity against Staphylococcus haemolyticus; type: functional
Staphylococcus aureus [35] = assay: Antibacterial activity against methicillin-resistant Staphylococcus aureus by agar dilution method; type: functional; how it was run: as §1
Streptococcus pyogenes [36] = assay: Antibacterial activity against Streptococcus pyogenes; type: functional
Enterococcus faecalis [37] = assay: Antibacterial activity against vancomycin-sensitive Enterococcus faecalis ATCC 29212 in po dosed mouse systemic infection model; type: functional; settings: ATCC 29212, po
Staphylococcus aureus [38] = assay: Antibacterial activity against methicillin-sensitive Staphylococcus aureus ATCC 29213; type: functional
[39] = system: Staphylococcus epidermidis; assay: Antibacterial activity against methicillin-sensitive Staphylococcus epidermidis; type: functional
Enterococcus faecalis [40] = assay: Antibacterial activity against vancomycin-resistant Enterococcus faecalis isolate EFL 4041 in po dosed mouse systemic infection model; type: functional; settings: isolate EFL 4041, po
[41] = Myelosuppression activity against human CD34-positive blood stem/progenitor cells assessed as growth inhibition after 9 to 10 days by CellTiter-Glo luminescent assay
Staphylococcus [42] = assay: Antibacterial activity against beta-lactamase-negative Staphylococcus; type: functional
Enterococcus faecium [43] = assay: Bacteriostatic activity against vancomycin-sensitive Enterococcus faecium; type: functional
Streptococcus pneumoniae [44] = assay: Antibacterial activity against penicillin-resistant Streptococcus pneumoniae isolate 0613 in po dosed mouse systemic infection model; type: functional; settings: isolate 0613, po
Streptococcus pneumoniae [45] = assay: Bactericidal activity against penicillin intermediate-sensitive Streptococcus pneumoniae; type: functional
Streptococcus pneumoniae [46] = assay: Antibacterial activity against penicillin-sensitive Streptococcus pneumoniae isolate 0806 in po dosed mouse systemic infection model; type: functional; settings: isolate 0806, po

Structure (SMILES): CC(=O)NC[C@H]1CN(c2ccc(N3CCOCC3)c(F)c2)C(=O)O1 [LINEZOLID]
- Activity (Rattus norvegicus [1]): 13%
- MIC50 (Streptococcus anginosus): 0.5 µg/mL (≈ 1.48 µM)
- MIC90 (Streptococcus anginosus): 1 µg/mL (≈ 2.96 µM)
- ED50 (Staphylococcus aureus [2]): 5.9 mg/kg
- MIC (Streptococcus agalactiae): 1 µg/mL (≈ 2.96 µM)
- MIC50 (Streptococcus agalactiae): 1 µg/mL (≈ 2.96 µM)
- MIC90 (Streptococcus agalactiae): 1 µg/mL (≈ 2.96 µM)
- MIC90 (Staphylococcus aureus [3]): 2 µg/mL (≈ 5.93 µM)
- MIC (Streptococcus sanguinis): 0.06 µg/mL (≈ 0.178 µM)
- MIC90 (Staphylococcus aureus [4]): 8 µg/mL (≈ 23.7 µM)
- MIC (Staphylococcus aureus [5]): > 16 µg/mL
- ED50 (Staphylococcus aureus [6]): 8.7 mg/kg
- MIC50 (Enterococcus faecalis [7]): 1 µg/mL (≈ 2.96 µM)
- MIC90 (Enterococcus faecalis [7]): 1 µg/mL (≈ 2.96 µM)
- MIC50 [8]: 0.5 µg/mL (≈ 1.48 µM)
- MIC90 [8]: 1 µg/mL (≈ 2.96 µM)
- ED50 (Staphylococcus aureus [9]): 9 mg/kg
- MIC (Streptococcus pyogenes [10]): 1 µg/mL (≈ 2.96 µM)
- Activity (Rattus norvegicus [11]): 20.52 pg
- MIC50 (Staphylococcus [12]): 0.5 µg/mL (≈ 1.48 µM)
- MIC90 (Staphylococcus [12]): 1 µg/mL (≈ 2.96 µM)
- ED50 (Enterococcus faecalis [13]): 5.6 mg/kg
- Activity (Rattus norvegicus [14]): 30.18%
- IC50 [15]: 24 µM
- MIC (Enterococcus faecium [16]): 1 µg/mL (≈ 2.96 µM)
- MIC50 (Enterococcus faecium [16]): 1 µg/mL (≈ 2.96 µM)
- MIC90 (Enterococcus faecium [16]): 1 µg/mL (≈ 2.96 µM)
- Activity (Rattus norvegicus [17]): 5.52 ×10¹² /L
- Activity (Rattus norvegicus [18]): 112.8 g/L
- MIC [19]: 0.5 µg/mL (≈ 1.48 µM)
- MIC50 [19]: 0.5 µg/mL (≈ 1.48 µM)
- MIC90 [19]: 1 µg/mL (≈ 2.96 µM)
- Activity (Rattus norvegicus [20]): 1.9 ×10⁹ /L
- Activity (Rattus norvegicus [21]): 487.4 ×10⁹ /L
- Activity (Rattus norvegicus [22]): 1.64%
- Activity (Rattus norvegicus [23]): 54.74 fL
- ED50 (Staphylococcus aureus [24]): 10.2 mg/kg
- ED50 (Staphylococcus aureus [25]): 6.3 mg/kg
- MIC50 (Enterococcus): 1 µg/mL (≈ 2.96 µM)
- MIC90 (Enterococcus): 1 µg/mL (≈ 2.96 µM)
- MIC50 [26]: 1 µg/mL (≈ 2.96 µM)
- MIC90 [26]: 1 µg/mL (≈ 2.96 µM)
- Activity (Rattus norvegicus [27]): 86.2%
- MIC50 [28]: 1 µg/mL (≈ 2.96 µM)
- MIC90 [28]: 1 µg/mL (≈ 2.96 µM)
- MIC50 (Streptococcus pneumoniae [29]): 0.5 µg/mL (≈ 1.48 µM)
- MIC90 (Streptococcus pneumoniae [29]): 0.5 µg/mL (≈ 1.48 µM)
- MIC50 (Staphylococcus aureus [30]): 1 µg/mL (≈ 2.96 µM)
- MIC90 (Staphylococcus aureus [30]): 1 µg/mL (≈ 2.96 µM)
- ED50 (Streptococcus pneumoniae [31]): 8.17 mg/kg
- ED50 (Streptococcus pyogenes [32]): 7.8 mg/kg
- MIC50 (Streptococcus pneumoniae [33]): 0.5 µg/mL (≈ 1.48 µM)
- MIC90 (Streptococcus pneumoniae [33]): 1 µg/mL (≈ 2.96 µM)
- MIC50 (Streptococcus mitis): 1 µg/mL (≈ 2.96 µM)
- MIC90 (Streptococcus mitis): 1 µg/mL (≈ 2.96 µM)
- MIC [34]: 0.5 µg/mL (≈ 1.48 µM)
- MIC50 [34]: 0.5 µg/mL (≈ 1.48 µM)
- MIC90 [34]: 1 µg/mL (≈ 2.96 µM)
- MIC50 (Staphylococcus aureus [35]): 1 µg/mL (≈ 2.96 µM)
- MIC90 (Staphylococcus aureus [35]): 1 µg/mL (≈ 2.96 µM)
- MIC50 (Streptococcus pyogenes [36]): 1 µg/mL (≈ 2.96 µM)
- MIC90 (Streptococcus pyogenes [36]): 1 µg/mL (≈ 2.96 µM)
- ED50 (Enterococcus faecalis [37]): 13.4 mg/kg
- MIC (Staphylococcus aureus [38]): 1 µg/mL (≈ 2.96 µM)
- MIC50 [39]: 0.5 µg/mL (≈ 1.48 µM)
- MIC90 [39]: 0.5 µg/mL (≈ 1.48 µM)
- ED50 (Enterococcus faecalis [40]): 6 mg/kg
- IC50 [41]: 6.3 µg/mL (≈ 18.7 µM)
- MIC50 (Staphylococcus [42]): 0.5 µg/mL (≈ 1.48 µM)
- MIC90 (Staphylococcus [42]): 1 µg/mL (≈ 2.96 µM)
- MIC50 (Enterococcus faecium [43]): 1 µg/mL (≈ 2.96 µM)
- MIC90 (Enterococcus faecium [43]): 1 µg/mL (≈ 2.96 µM)
- ED50 (Streptococcus pneumoniae [44]): 9.3 mg/kg
- MIC50 (Streptococcus pneumoniae [45]): 0.5 µg/mL (≈ 1.48 µM)
- MIC90 (Streptococcus pneumoniae [45]): 0.5 µg/mL (≈ 1.48 µM)
- ED50 (Streptococcus pneumoniae [46]): 16.8 mg/kg
